miR122 inh: blocks miR-122 activity in Huh7 sensor cells. Huh7 miR-122 Renilla luciferase sensor, 48 h; neutral wells = 0, positive control = 100. activation (reporter increase), % at 12.5 µM. actives 0.3% (n = 340,000). AID 602342;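 active = mean replicate activation score at least 90 and every replicate individually at or above 90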;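 note: higher luciferase means less miR-122 activity so hits act as miR-122 inhibitors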
CFTR F508del cor: CFTR F508del correction in bronchial cells; AID 720511; CFBE cells, YFP halide quenching; stimulated with forskolin plus potentiator P3; % fluorescence drop versus neutral controls; activity (quench increase), % at 7.58 µM; actives 0.36% (n = 350,000);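 active = mean added fluorescence quench of at least 8% versus neutral control, with both replicates also reaching 8%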;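 note: cells transiently co-express mutant CFTR-F508del with the halide-sensitive YFP; corrector assay measuring rescue of mutant channel to the surface after 24 h compound exposure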
ERAP1 HTS inh: ERAP1 (human) enzyme inhibition; AID 652197; recombinant ERAP1, Leu-AMC fluorescence, 60 min; inhibition, % at 10.7 µM; Q9NZ08; actives 0.15% (n = 340,000);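 active = mean replicate inhibition of at least 30%, or all replicates individually reaching that 30% level; inactive = mean below 30% and not every replicate reaching it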
GSIS activator: primary screen for activators of insulin secretion dependent on glucose, INS-1E cells, GLuc reporter luminescence; INS-1E GLuc reporter insulin secretion, 2-3 h; activation, % at 16.6 µM; actives 0.61% (n = 370,000); AID 743287;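 active = lowest replicate activation of at least 40%, so every replicate reaches that level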
E-selectin induc: E-selectin induction on HUVECs; HUVEC E-selectin immunofluorescence imaging; normalized: neutral wells 0, TNF-alpha wells 100; activation, % at 7.58 µM; actives 0.37% (n = 260,000);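 active = mean E-selectin-positive cell signal at least 10% of the positive control, reached in at least 60% of replicates, without over 20% cell loss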
Target sequence (P16581 whole entry, looked up): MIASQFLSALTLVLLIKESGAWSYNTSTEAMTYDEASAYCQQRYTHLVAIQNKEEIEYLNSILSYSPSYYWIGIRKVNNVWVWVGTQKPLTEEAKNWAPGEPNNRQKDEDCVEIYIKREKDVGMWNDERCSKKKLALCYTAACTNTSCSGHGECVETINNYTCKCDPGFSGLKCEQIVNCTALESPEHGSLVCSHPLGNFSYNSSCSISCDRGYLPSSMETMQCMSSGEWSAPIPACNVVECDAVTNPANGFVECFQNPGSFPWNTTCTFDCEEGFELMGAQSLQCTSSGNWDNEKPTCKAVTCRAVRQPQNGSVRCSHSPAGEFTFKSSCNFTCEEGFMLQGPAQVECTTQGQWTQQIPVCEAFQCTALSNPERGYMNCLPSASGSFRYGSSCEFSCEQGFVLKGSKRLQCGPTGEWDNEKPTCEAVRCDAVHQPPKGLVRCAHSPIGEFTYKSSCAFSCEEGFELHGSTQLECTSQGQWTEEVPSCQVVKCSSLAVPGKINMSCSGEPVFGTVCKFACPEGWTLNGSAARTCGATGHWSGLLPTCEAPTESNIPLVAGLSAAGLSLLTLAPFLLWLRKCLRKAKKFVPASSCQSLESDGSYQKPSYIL
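System: HUVEC, human umbilical vein endothelial cells; quantity: 3,000 cells/well; buffer or medium: EGM-2 medium, gelatin-coated wells; dosing: single-point compound dose; detection: immunofluorescence imaging; evaluation: % PE-positive cells; benchmarks: TNF-alpha, DMSO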
DENV2 CPE rescue: DENV2-induced cell death inhibition; DENV2-infected cells, cytopathic effect rescue, plate reader; CPE inhibition, % at 9.99 µM; actives 1.7% (n = 350,000); AID 651640; in the data active = CPE inhibition above about 20%, passing the limit was not always enough; tested in BHK-21 cells
Of the large screens only hits and unclear results are named; the others gave an inactive call; [ ] = another dose, or the depositor's remark. Compounds with a hit are over-represented: about 2.6% of the library has one in this group of screens.

COc1ccc(/C=C2\Oc3cc(OCC(N)=O)ccc3C2=O)cc1OC	DENV2 CPE rescue 45 (no result: miR122 inh)
CCN(C(=O)CSc1nnc(NCCOC)s1)c1c(N)n(Cc2ccccc2)c(=O)[nH]c1=O	DENV2 CPE rescue 68.9 (no result: miR122 inh, E-selectin induc)
CCOc1cc(/C=C2/NC(=S)NC2=O)ccc1OCc1ccc([N+](=O)[O-])cc1	GSIS activator 58 (no result: CFTR F508del cor, ERAP1 HTS inh, E-selectin induc, DENV2 CPE rescue)
O=C(O)C1=C[C@@H](c2ccc3c(c2)Cc2ccccc2-3)C[C@@H](OCc2ccc(CO)cc2)O1	none (no result: miR122 inh, GSIS activator, E-selectin induc)
CCC(=O)N1C[C@H](C)[C@H](OC)CN(C)C(=O)c2ccc(NC(=O)NC(C)C)cc2OC[C@H]1C	DENV2 CPE rescue 70 (no result: miR122 inh)
C[C@H](CO)N1C[C@H](C)[C@@H](CN(C)C(=O)Nc2cccc3ccccc23)OCCCC[C@H](C)Oc2ccc(NC(=O)NC3CCCCC3)cc2C1=O	DENV2 CPE rescue 113.0 (no result: E-selectin induc)
Cc1ccc(C(=O)COC(=O)c2cc(Cl)nc3ccccc23)cc1	none (no result: CFTR F508del cor, ERAP1 HTS inh, GSIS activator, E-selectin induc, DENV2 CPE rescue)
O=C(C1CCCO1)N1CCN(c2ccccn2)CC1 (stereo not drawn)	none (no result: E-selectin induc)
C[C@H]1CN([C@@H](C)CO)S(=O)(=O)c2ccc(C3=CCCCC3)cc2O[C@H]1CN(C)CC1CC1	none (no result: ERAP1 HTS inh, GSIS activator, DENV2 CPE rescue)
O=C(COC(=O)c1cc(Cl)nc2ccccc12)c1ccc(Cl)cc1	DENV2 CPE rescue 63 (no result: GSIS activator)
COCCOC(=O)c1[nH]c2c(c1C)C(=O)CC(c1cc(OC)ccc1OC)C2 (stereo not drawn)	none (no result: ERAP1 HTS inh)
C[C@]12C(=O)N(c3ccccc3)C(=O)N1[C@@H]1c3ccccc3OC[C@@H]1[C@H]2c1ccccc1	DENV2 CPE rescue 97 (no result: E-selectin induc)
COc1cccc(-c2ccc3c(c2)[C@H]2[C@H](CCN2S(=O)(=O)c2ccccc2C)[C@@H](CO)N3)c1	miR122 inh 97[16.7 µM]
CN(C)CCCNC(=O)[C@H]1[C@H](CO)[C@H]2Cn3c(ccc(-c4ccccc4)c3=O)[C@@H]1N2C	DENV2 CPE rescue 47
CCC(=O)Nc1ccc2c(c1)OC[C@@H](C)N(C(=O)C1CC1)C[C@H](C)[C@H](OC)CN(C)C2=O	DENV2 CPE rescue 36 (no result: miR122 inh)
CC(NC(=O)Cc1ccccc1)c1ccccc1 (stereo not drawn)	none
O=C(C1CC1)N1C[C@H]2[C@@H](c3ccccc31)[C@H](CO)N2C(=O)Cc1ccccn1	DENV2 CPE rescue 63
C[C@H]1CN([C@@H](C)CO)C(=O)Cc2cc(NC(=O)CCCCCC(=O)Nc3ccccc3N)ccc2O[C@H]1CN(C)Cc1ccc(Oc2ccccc2)cc1	DENV2 CPE rescue inconclusive
C[C@H]1CN([C@@H](C)CO)C(=O)c2cc(NS(=O)(=O)c3cn(C)cn3)ccc2O[C@@H]1CN(C)Cc1ccncc1	E-selectin induc 48.7
COc1cccc(Sc2ccccc2CN(C)C)c1	none (no result: CFTR F508del cor, ERAP1 HTS inh, E-selectin induc, DENV2 CPE rescue)
CCCC(=O)Nc1ccc2c(c1)OC[C@@H](C)N(Cc1ccccn1)C[C@H](C)[C@@H](OC)CN(C)C2=O	DENV2 CPE rescue 64 (no result: miR122 inh)
C[C@H]1CN([C@@H](C)CO)C(=O)c2cccc(NC(=O)c3ccc(-c4nccs4)cc3)c2O[C@@H]1CN(C)Cc1ccc(Cl)c(Cl)c1	E-selectin induc 304
CN(C)C1CN(Cc2cn(Cc3ccc(F)cc3)nn2)S(=O)(=O)C1 (stereo not drawn)	none (no result: miR122 inh)
C[C@H]1CN([C@@H](C)CO)C(=O)c2cc(NS(=O)(=O)c3cn(C)cn3)ccc2O[C@H]1CN(C)Cc1ccncc1	none
N#CCCN(C(=O)COC(=O)c1ccc(S(=O)(=O)N2CCOCC2)cc1)c1ccccc1	none
O=[N+]([O-])c1cc(S(=O)(=O)Nc2ccc(Cl)cc2)ccc1N/N=C/c1ccncc1	miR122 inh 279 (no result: E-selectin induc)
COc1ccccc1NC(=O)C[C@H]1CC[C@H]2[C@@H](COc3ccc(NC(C)=O)cc3C(=O)N2C)O1	none (no result: miR122 inh)
Cc1c2c(n3c(nc4ccccc43)c1C#N)N(CCCN(C)C)CC2	ERAP1 HTS inh 70.7
CCN(Cc1ccccc1)c1ccc(/C=N/N=C(N)N)cc1	CFTR F508del cor 9.9 (no result: GSIS activator, E-selectin induc)
COc1ccc(NC(=O)Nc2ccc3c(c2)CC(=O)N([C@H](C)CO)C[C@H](C)[C@@H](CN(C)Cc2ccc(C(=O)Nc4ccccc4N)cc2)O3)cc1	none (no result: miR122 inh, E-selectin induc)
COc1ccccc1NC(=O)N1CCN(c2ccccn2)CC1	DENV2 CPE rescue 31
CCOC(=O)[C@@H]1[C@H]2COc3ccc(Br)cc3[C@@H]2N2C(=O)N(c3ccc(C)cc3)C(=O)[C@]12C	DENV2 CPE rescue 51 (no result: miR122 inh, E-selectin induc)
C[C@H](CO)N1C[C@H](C)[C@@H](CN(C)CC2CC2)Oc2ccc(NS(=O)(=O)c3cn(C)cn3)cc2C1=O	DENV2 CPE rescue 32.7
CC(C)C#Cc1ccc2c(c1)O[C@@H](CN(C)C(=O)C1CCCCC1)[C@@H](C)CN([C@@H](C)CO)S2(=O)=O	none (no result: ERAP1 HTS inh, DENV2 CPE rescue)
O=C(Nc1ccc2c(c1)CCC2)c1ccccc1	DENV2 CPE rescue 45 (no result: GSIS activator, E-selectin induc)
C[C@H](CO)N1C[C@H](C)[C@@H](CN(C)C(=O)c2cccc(F)c2)Oc2ncc(-c3ccccc3)cc2C1=O	none (no result: ERAP1 HTS inh, DENV2 CPE rescue)
Cc1noc(C)c1S(=O)(=O)Nc1ccc2c(c1)CC(=O)N([C@H](C)CO)C[C@H](C)[C@H](CN(C)C)O2	none
CC(C)NC(=O)Nc1cccc2c1O[C@H](CN(C)C(=O)Nc1ccccc1)[C@@H](C)CN([C@@H](C)CO)C2=O	DENV2 CPE rescue 48
O=C(CN1CCOCC1)NCC[C@H]1CC[C@@H](NC(=O)Nc2ccc(F)cc2)[C@H](CO)O1	none (no result: miR122 inh)
CC(=O)N1CCN(C(=O)CCc2nc3ccccc3c(=O)[nH]2)CC1	none (no result: E-selectin induc)
Cc1noc(C)c1NC(=O)N(C)C[C@H]1OCCCC[C@@H](C)Oc2ccc(NS(=O)(=O)c3ccc(Cl)cc3)cc2C(=O)N([C@H](C)CO)C[C@H]1C	DENV2 CPE rescue inconclusive (no result: E-selectin induc)
O=C(N[C@H]1CC[C@H](CCNS(=O)(=O)c2ccc(Cl)cc2)O[C@H]1CO)c1ccccn1	DENV2 CPE rescue 59.7
CC(=C/c1ccccc1)/C=N/Nc1nc(N2CCCCC2)nc(N2CCCCC2)n1	DENV2 CPE rescue 64
CC(C)(C)c1cc(CCC(=O)NCc2ccccn2)cc(C(C)(C)C)c1O	E-selectin induc 100
C[C@H]1CN([C@@H](C)CO)C(=O)c2cc(NC(=O)Cn3cnnn3)ccc2O[C@H]1CN(C)Cc1ccc(Oc2ccccc2)cc1	E-selectin induc 139
CO[C@H]1CN(C)C(=O)c2ccc(NC(C)=O)cc2OC[C@H](C)N(C(=O)C2CCC2)C[C@@H]1C	DENV2 CPE rescue 30 (no result: miR122 inh)
O=C(NC1CCCCC1)N[C@H]1C=C[C@@H](CC(=O)N2CCOCC2)O[C@H]1CO	DENV2 CPE rescue inconclusive (no result: miR122 inh)
COc1ccccc1/C=N/NC(=O)c1cc2c(OC)c(OC)ccc2[nH]1	CFTR F508del cor 9.3
O=C(Nc1ccccc1F)N1C[C@H]2[C@@H](c3ccccc31)[C@H](CO)N2C(=O)C1CCCC1	none
COc1ccc(C(=O)Nc2ccc(NC(=O)c3cccc(OC)c3)cn2)cc1	none
C[C@@H]1CN([C@H](C)CO)C(=O)c2c(c3ccccc3n2C)-c2ccccc2CO[C@@H]1CN(C)Cc1ccccc1	none (no result: miR122 inh, CFTR F508del cor, ERAP1 HTS inh, E-selectin induc, DENV2 CPE rescue)
